Measurements taken from paper PMC9206500 (Journal of medicinal chemistry, 2021).
Where two headings read alike, the source gives them in different places. Each block holds one compound with its values, some of them ahead of it.

What was measured:
TA1535 = test: AMES fluctuation test, TA1535; design: species or system bacteria; conditions: strain TA1535
TA98 = test: AMES fluctuation test, TA98; design: species or system bacteria; conditions: strain TA98
CYP3A = test: CYP inhibition, CYP3A; type: in vitro ADME, human; conditions: at 10 μM, HLM
CYP2C9 = CYP2C9 (Homo sapiens, UniProt P11712); test: CYP inhibition, CYP2C9; type: in vitro ADME; conditions: at 10 μM, HLM, diclofenac substrate
Sequence of CYP2C9 (P11712 whole entry): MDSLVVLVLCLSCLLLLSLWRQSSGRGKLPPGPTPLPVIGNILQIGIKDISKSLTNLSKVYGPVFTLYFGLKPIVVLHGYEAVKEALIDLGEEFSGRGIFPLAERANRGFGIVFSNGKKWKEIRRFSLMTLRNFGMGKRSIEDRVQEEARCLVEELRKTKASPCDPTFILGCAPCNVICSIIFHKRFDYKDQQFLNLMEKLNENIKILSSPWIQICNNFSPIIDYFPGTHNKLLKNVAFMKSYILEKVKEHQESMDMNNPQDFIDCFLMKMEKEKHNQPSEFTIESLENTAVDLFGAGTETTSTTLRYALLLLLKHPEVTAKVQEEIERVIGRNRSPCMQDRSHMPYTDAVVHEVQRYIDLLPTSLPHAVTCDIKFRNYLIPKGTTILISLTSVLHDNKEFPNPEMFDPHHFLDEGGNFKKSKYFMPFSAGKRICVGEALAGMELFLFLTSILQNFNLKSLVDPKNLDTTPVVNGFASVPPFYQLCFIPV

A375/TxR xenograft [1] = test: A375/TxR xenograft antitumor efficacy; type: in vivo, NSG mice; conditions: for average tumor weight: vehicle 2.0 g; for tumor necrosis (H&E of excised tumors): 60c 10 and 20 mg/kg, paclitaxel 10 mg/kg
Method in brief: (§1)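 Hosts were NSG mice aged 5–6 weeks. At ~100 mm3 mice were randomized by weight and volume into four groups (3 male + 3 female each). Test compound vehicle was PEG300:Tween 80:saline 3:1:6. Dosing was IP three times weekly. The study ended when vehicle tumors neared ~1000 mm3.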

CYP2B6 = CYP2B6 (Homo sapiens, UniProt P20813); test: CYP inhibition, CYP2B6; type: in vitro ADME; conditions: at 10 μM, HLM, bupropion substrate
Sequence of CYP2B6 (P20813 whole entry): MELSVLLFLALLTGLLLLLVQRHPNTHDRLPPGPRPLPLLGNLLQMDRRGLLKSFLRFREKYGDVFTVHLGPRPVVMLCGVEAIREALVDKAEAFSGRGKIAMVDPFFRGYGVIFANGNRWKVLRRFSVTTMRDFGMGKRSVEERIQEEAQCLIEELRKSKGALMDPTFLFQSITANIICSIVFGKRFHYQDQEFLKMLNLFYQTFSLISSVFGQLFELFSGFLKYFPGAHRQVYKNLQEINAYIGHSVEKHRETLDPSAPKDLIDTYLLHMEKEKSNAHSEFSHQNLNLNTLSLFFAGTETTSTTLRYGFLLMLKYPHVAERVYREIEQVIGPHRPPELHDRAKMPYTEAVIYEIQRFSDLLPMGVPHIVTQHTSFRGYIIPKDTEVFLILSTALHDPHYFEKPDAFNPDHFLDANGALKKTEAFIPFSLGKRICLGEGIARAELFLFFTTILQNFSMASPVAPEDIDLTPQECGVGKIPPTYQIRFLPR

[2] = Systemic toxicity in A375/TxR tumor-bearing mice; type: in vivo, NSG mice; conditions: for histology of major organs (lung, liver, kidney, heart, spleen), H&E: paclitaxel 10 mg/kg, 60c 10 or 20 mg/kg IP
Method in brief: as §1

[3] = target: purified porcine brain tubulin (Sus scrofa, UniProt P02554+Q2XVP4); test: Cell-free tubulin polymerization assay; type: biochemical; conditions: 10 μM, tubulin 3 mg/mL, GTP 1 mM, 1 h
Sequence of purified porcine brain tubulin (Q2XVP4 whole entry): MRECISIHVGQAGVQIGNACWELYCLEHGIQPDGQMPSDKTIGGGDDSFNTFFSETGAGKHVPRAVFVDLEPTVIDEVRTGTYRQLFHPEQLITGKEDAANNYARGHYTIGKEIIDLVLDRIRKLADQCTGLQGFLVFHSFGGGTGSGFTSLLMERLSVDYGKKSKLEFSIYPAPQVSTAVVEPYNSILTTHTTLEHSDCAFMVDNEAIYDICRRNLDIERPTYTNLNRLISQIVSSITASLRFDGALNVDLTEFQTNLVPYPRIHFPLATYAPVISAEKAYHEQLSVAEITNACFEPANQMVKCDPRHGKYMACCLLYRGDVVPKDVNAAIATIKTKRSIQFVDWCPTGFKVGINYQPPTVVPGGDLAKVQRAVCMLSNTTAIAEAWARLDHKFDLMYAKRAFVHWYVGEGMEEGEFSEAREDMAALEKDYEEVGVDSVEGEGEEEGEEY
Sequence of purified porcine brain tubulin (P02554 whole entry): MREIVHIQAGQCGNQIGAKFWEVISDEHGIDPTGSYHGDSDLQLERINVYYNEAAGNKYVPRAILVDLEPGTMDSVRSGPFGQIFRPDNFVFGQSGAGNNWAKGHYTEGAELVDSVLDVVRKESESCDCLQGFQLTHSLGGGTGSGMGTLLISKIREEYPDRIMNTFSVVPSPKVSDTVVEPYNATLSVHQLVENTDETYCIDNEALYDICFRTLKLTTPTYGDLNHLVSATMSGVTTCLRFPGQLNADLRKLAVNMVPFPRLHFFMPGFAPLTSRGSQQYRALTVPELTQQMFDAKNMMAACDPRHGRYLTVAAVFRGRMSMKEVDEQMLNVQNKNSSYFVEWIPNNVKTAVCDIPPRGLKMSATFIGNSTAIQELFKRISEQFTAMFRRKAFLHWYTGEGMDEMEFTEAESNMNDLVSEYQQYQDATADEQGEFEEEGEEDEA

A375/TxR xenograft [4] = test: Spontaneous metastasis in A375/TxR xenograft model; type: in vivo, NSG mice; conditions: for mice that developed liver metastases: n = 6
Method in brief: as §1

CYP2D6 = CYP2D6 (Homo sapiens, UniProt P10635); test: CYP inhibition, CYP2D6; type: in vitro ADME; conditions: at 10 μM, HLM, dextromethorphan substrate
Sequence of CYP2D6 (P10635 whole entry): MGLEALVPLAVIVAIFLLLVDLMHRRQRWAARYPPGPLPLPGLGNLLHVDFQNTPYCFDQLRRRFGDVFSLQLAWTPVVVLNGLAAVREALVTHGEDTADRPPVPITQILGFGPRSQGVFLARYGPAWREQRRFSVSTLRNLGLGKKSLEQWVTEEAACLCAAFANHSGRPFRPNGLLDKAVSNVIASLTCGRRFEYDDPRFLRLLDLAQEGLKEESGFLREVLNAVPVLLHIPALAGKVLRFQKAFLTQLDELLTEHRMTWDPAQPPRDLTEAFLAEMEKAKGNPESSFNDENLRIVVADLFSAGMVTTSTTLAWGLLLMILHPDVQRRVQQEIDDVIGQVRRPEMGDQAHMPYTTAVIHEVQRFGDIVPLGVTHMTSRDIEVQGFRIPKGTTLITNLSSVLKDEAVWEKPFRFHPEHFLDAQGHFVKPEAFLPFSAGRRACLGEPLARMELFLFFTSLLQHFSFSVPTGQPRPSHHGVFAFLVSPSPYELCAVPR

CYP2C19 = CYP2C19 (Homo sapiens, UniProt P33261); test: CYP inhibition, CYP2C19; type: in vitro ADME; conditions: at 10 μM, HLM, omeprazole substrate
Sequence of CYP2C19 (P33261 whole entry): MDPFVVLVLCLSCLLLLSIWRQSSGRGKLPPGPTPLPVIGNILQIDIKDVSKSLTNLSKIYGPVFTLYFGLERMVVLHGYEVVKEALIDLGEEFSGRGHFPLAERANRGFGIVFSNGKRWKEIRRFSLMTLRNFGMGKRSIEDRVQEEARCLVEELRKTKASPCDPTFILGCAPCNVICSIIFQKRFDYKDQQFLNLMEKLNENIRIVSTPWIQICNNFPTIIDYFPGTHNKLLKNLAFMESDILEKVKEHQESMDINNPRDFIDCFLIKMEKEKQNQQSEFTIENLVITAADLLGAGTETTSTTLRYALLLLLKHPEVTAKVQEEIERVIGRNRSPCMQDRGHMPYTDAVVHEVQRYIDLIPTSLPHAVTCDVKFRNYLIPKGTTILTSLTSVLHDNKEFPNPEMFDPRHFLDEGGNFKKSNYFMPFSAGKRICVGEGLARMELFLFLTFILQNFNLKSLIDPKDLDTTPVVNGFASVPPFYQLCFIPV

A375/TxR cells [5] = test: Cell cycle analysis by flow cytometry; type: cell-based, human; conditions: 24 h; controls 10 nM, 60c 2.5, 5, 10 nM
CYP1A = CYP1A (Homo sapiens, UniProt P05177); test: CYP inhibition, CYP1A; type: in vitro ADME; conditions: at 10 μM, HLM, phenacetin substrate
Sequence of CYP1A (P05177 whole entry): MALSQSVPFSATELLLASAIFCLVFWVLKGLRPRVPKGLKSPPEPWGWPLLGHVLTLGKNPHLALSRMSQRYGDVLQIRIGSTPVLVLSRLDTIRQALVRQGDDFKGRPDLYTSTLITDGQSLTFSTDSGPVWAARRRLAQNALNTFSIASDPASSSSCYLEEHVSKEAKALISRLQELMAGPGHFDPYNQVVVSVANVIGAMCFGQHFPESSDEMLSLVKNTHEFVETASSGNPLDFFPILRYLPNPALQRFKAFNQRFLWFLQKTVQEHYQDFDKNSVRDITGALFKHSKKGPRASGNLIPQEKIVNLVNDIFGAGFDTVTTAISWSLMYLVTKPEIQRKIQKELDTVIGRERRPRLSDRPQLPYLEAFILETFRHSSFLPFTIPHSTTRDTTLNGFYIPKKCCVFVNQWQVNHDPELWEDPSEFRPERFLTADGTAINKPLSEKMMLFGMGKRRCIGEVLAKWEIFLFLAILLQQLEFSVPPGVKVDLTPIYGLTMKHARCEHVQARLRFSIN

TA1537 = test: AMES fluctuation test, TA1537; design: species or system bacteria; conditions: strain TA1537
A100 = test: AMES fluctuation test, A100; design: species or system bacteria; conditions: strain A100
[6] = Liver microsome stability assay, human; conditions: for fold improvement of half-life in human liver microsomes: compared to parent compound CH-2-77
MDA-MB-231 = test: MTS cell proliferation assay, MDA-MB-231; type: cell-based, human; conditions: read-out: IC50 ± SEM, MDA-MB-231, breast cancer cell line, 72 h, n = 4
[7] = Liver microsome stability assay, mouse; conditions: 0.5 mg/mL protein, 10 μM compound, NADPH
MDA-MB-453 = test: MTS cell proliferation assay, MDA-MB-453; type: cell-based, human; conditions: read-out: IC50 ± SEM, MDA-MB-453, breast cancer cell line, 72 h, n = 4
RPMI7951 = test: MTS cell proliferation assay, RPMI7951; type: cell-based, human; conditions: read-out: IC50 ± SEM, RPMI7951, melanoma cell line, 72 h, n = 4
M14 = test: MTS cell proliferation assay, M14; type: cell-based, human; conditions: read-out: IC50 ± SEM, M14, melanoma cell line, 72 h, n = 4
A375 = test: MTS cell proliferation assay, A375; type: cell-based, human; conditions: read-out: IC50 ± SEM, A375, melanoma cell line, 72 h, n = 4
SKBR3 = test: MTS cell proliferation assay, SKBR3; type: cell-based, human; conditions: read-out: IC50 ± SEM, SKBR3, breast cancer cell line, 72 h, n = 4
[8] = tested on: three human malignant melanoma cell lines and three breast cancer cell lines; test: MTS cell proliferation assay, average over the panel; type: cell-based; conditions: for IC50: read-out: average IC50
A375/TxR cells [9] = test: Annexin V-FITC/PI apoptosis detection; type: cell-based, human; conditions: 10 nM, 24 h; untreated […]
M14/LCC6MDR1 = test: MTS cell proliferation assay, M14/LCC6MDR1; type: cell-based; conditions: Homo sapiens, 72 h, read-out: IC50, M14/LCC6MDR1

Compound: COc1cc(C(=O)c2nc(-c3ccc(C)c(O)c3)ccc2F)cc(OC)c1OC [Compound 60c, (3-Fluoro-6-(3-hydroxy-4-methylphenyl)pyridin-2-yl)(3,4,5-trimethoxyphenyl)methanone]
- AMES fluctuation test (TA1535): TA1535: no mutation
- AMES fluctuation test (TA98): TA98: no mutation
- CYP3A inhibition (CYP3A; midazolam substrate): CYP3A (HLM, midazolam substrate): 34.7%
- CYP3A inhibition (CYP3A; testosterone substrate): CYP3A (HLM, testosterone substrate): 51.8%
- CYP2C9 inhibition (CYP2C9): CYP2C9 (HLM, diclofenac substrate): 54.7%
- average tumor weight (A375/TxR xenograft [1]; 10 mg/kg IP): 1.13 g
- average tumor weight (A375/TxR xenograft [1]; 20 mg/kg IP): 0.76 g
- tumor necrosis (H&E of excised tumors) (A375/TxR xenograft [1]): highly necrotic
- CYP2B6 inhibition (CYP2B6): CYP2B6 (HLM, bupropion substrate): 12%
- body weight during therapy ([2]; 10 or 20 mg/kg IP, 3 times/week, 18 days): without weight loss
- histology of major organs (lung, liver, kidney, heart, spleen), H&E [2]: no apparent pathological changes in the major organs
- effect on tubulin polymerization [3]: strongly inhibited microtubule polymerization
- mice that developed liver metastases (A375/TxR xenograft [4]; 20 mg/kg IP): none
- lung metastasis (H&E) (A375/TxR xenograft [4]; 10 and 20 mg/kg IP): lung nodules were markedly sparse and of reduced size
- CYP2D6 inhibition (CYP2D6): CYP2D6 (HLM, dextromethorphan substrate): 11.9%
- CYP2C19 inhibition (CYP2C19): CYP2C19 (HLM, omeprazole substrate): 49%
- effect on cell cycle distribution (A375/TxR cells [5]): dose-dependent accumulation of cells in the G2/M phase
- CYP1A inhibition (CYP1A): CYP1A (HLM, phenacetin substrate): 50.9%
- AMES fluctuation test (TA1537): TA1537: no mutation
- AMES fluctuation test (A100): A100: no mutation

- effect on tubulin polymerization [3]: increased rate of tubulin polymerization
Compound: CC(=O)O[C@H]1C(=O)[C@@]2(C)[C@H]([C@H](OC(=O)c3ccccc3)[C@]3(O)C[C@H](OC(=O)[C@H](O)[C@@H](NC(=O)c4ccccc4)c4ccccc4)C(C)=C1C3(C)C)[C@]1(OC(C)=O)CO[C@@H]1C[C@@H]2O [paclitaxel, reference compound]
- increase of tumor volume vs vehicle (A375/TxR xenograft [1]; 10 mg/kg IP, 3 times/week, 18 days): approximately 5.3%
- average tumor weight (A375/TxR xenograft [1]; 10 mg/kg IP): 2.1 g
- tumor necrosis (H&E of excised tumors) (A375/TxR xenograft [1]): all viable
- histology of major organs (lung, liver, kidney, heart, spleen), H&E [2]: no apparent pathological changes in the major organs
- mice that developed liver metastases (A375/TxR xenograft [4]; 10 mg/kg IP, vehicle 83%): 83%
- effect on cell cycle distribution (A375/TxR cells [5]): normal cell cycle progression

- fold improvement of half-life in human liver microsomes [6]: 3 fold
Compound: COc1cc(C(=O)c2cc(OC)c(OC)c(OC)c2)nc(-c2ccc(C)cc2)c1 [Compound 54a, (4-Methoxy-6-(p-tolyl)pyridin-2-yl)(3,4,5-trimethoxyphenyl)-methanone]

Compound: (6-(Indolin-6-yl)pyridin-2-yl)(3,4,5-trimethoxyphenyl)methanone [Compound 4b]
- IC50 (MDA-MB-231): 5.3 ± 1 nM
- metabolic stability in mouse liver microsome t1/2 [7]: 4.2 ± 0.00 min
- IC50 (MDA-MB-453): 5.9 ± 1.4 nM
- IC50 (RPMI7951): 5.9 ± 1.5 nM
- IC50 (M14): 5.6 ± 1.4 nM
- metabolic stability in human liver microsome t1/2 ([6]; 0.5 mg/mL protein, 10 μM compound, NADPH): 15 ± 1.2 min
- IC50 (A375): 5 ± 1 nM
- IC50 (SKBR3): 5.5 ± 1.2 nM
- IC50 ([8]; average over six cancer cell lines): 5.5 nM

- IC50 ([8]; Homo sapiens): 60.8 nM
Compound: COc1cc(C(=O)c2cc(F)cc(-c3ccc(C(F)F)cc3)c2)cc(OC)c1OC [Compound 64, (4′-(Difluoromethyl)-5-fluoro-[1,1′-biphenyl]-3-yl)(3,4,5-trimethoxyphenyl)methanone]

- IC50 ([8]; Homo sapiens): 3.8 nM
Compound: COc1cc(C(=O)c2cccc(-c3ccc(C)cc3)n2)cc2c1OCCO2 [Compound 10, (8-Methoxy-2,3-dihydrobenzo[b][1,4]dioxin-6-yl)(6-(p-tolyl)-pyridin-2-yl)methanone]

- IC50 ([8]; Homo sapiens): 3.7 nM
Compound: COc1cc(C(=O)c2cccc(-c3ccc(C)cc3)n2)cc(OC)c1OC [CH-2–1, (6-(p-Tolyl)pyridin-2-yl)(3,4,5-trimethoxyphenyl)methanone, reference compound]

- fold improvement of half-life in human liver microsomes [6]: 3 fold
Compound: COc1cc(C(=O)c2cc(OC)c(OC)c(OC)c2)nc(-c2ccc(C)c(O)c2)c1 [Compound 55b, (6-(3-Hydroxy-4-methylphenyl)-4-methoxypyridin-2-yl)(3,4,5-trimethoxyphenyl)methanone]

- IC50 ([8]; Homo sapiens): 48.7 nM
Compound: COc1cc(C(=O)c2cccc(-c3ccc(N(C)C)cc3)n2)cc(OC)c1OC [Compound 4c, (6-(4-(Dimethylamino)phenyl)pyridin-2-yl) (3,4,5-trimethoxyphenyl)methanone]
- fold reduction in antiproliferative activity ([8]; compared to CH-2–1, average IC50): 13 fold

- effect on tubulin polymerization [3]: interfered with tubulin polymerization
- IC50 ([8]; Homo sapiens): 2.5 nM
Compound: COc1cc(C(=O)c2cccc(-c3ccc(C)c(O)c3)n2)cc(OC)c1OC [CH-2–77]
- apoptotic cells (A375/TxR cells [9]): 51.1%

- IC50 ([8]; Homo sapiens): 8.2 nM
Compound: COc1cc(C(=O)c2ccnc(-c3ccc(C)c(O)c3)n2)cc(OC)c1OC [Compound 46a, (2-(3-Hydroxy-4-methylphenyl)pyrimidin-4-yl)(3,4,5-trimethoxyphenyl)methanone]

- fold improvement of half-life in human liver microsomes [6]: 19 fold
- IC50 ([8]; Homo sapiens): 34.1 nM
Compound: COc1cc(-c2n[nH]c3ccc(-c4ccc(C)c(O)c4)nc23)cc(OC)c1OC [Compound 22, 2-Methyl-5-(3-(3,4,5-trimethoxyphenyl)-1H-pyrazolo[4,3-b]-pyridin-5-yl)phenol]

- IC50 ([8]; Homo sapiens): 4.2 nM
Compound: COc1cc(C(=O)c2cncc(-c3ccc(C)cc3)n2)cc(OC)c1OC [Compound 35, (6-(p-Tolyl)pyrazin-2-yl)(3,4,5-trimethoxyphenyl)methanone]

- IC50 ([8]; Homo sapiens): 18.3 nM
Compound: CCc1c(OC)cc(C(=O)c2cccc(-c3ccc(C)c(O)c3)n2)cc1OC [Compound 13, (4-Ethyl-3,5-dimethoxyphenyl)(6-(3-hydroxy-4-methylphenyl)-pyridin-2-yl)methanone]

- IC50 ([8]; Homo sapiens): 80.5 nM
Compound: COc1cc(C(=O)c2nc(-c3ccc(C)c(O)c3)[nH]c2Br)cc(OC)c1OC [Compound 29, (5-Bromo-2-(3-hydroxy-4-methylphenyl)-1H-imidazol-4-yl)-(3,4,5-trimethoxyphenyl)methanone]

- fold improvement of half-life in human liver microsomes [6]: 3 fold
- IC50 ([8]; Homo sapiens): 7.7 nM
Compound: COc1cc(C(=O)c2cc(C)cc(-c3ccc(C)cc3)n2)cc(OC)c1OC [Compound 50a, (4-Methyl-6-(p-tolyl)pyridin-2-yl)(3,4,5-trimethoxyphenyl)-methanone]

- IC50 ([8]; Homo sapiens): 9.2 nM
Compound: COc1cc(C(=O)c2cncc(-c3ccc(C)c(O)c3)n2)cc(OC)c1OC [Compound 40a, (6-(3-Hydroxy-4-methylphenyl)pyrazin-2-yl)(3,4,5-trimethoxyphenyl)methanone]

Compound: COc1cc2c(c(OC)c1OC)-c1ccc(OC)c(=O)cc1[C@@H](NC(C)=O)CC2 [colchicine]
- effect on cell cycle distribution (A375/TxR cells [5]): normal cell cycle progression
- IC50 (M14/LCC6MDR1): > 1000 nM

- IC50 ([8]; Homo sapiens): 26.3 nM
Compound: COc1cc(C(=O)c2ccnc(-c3c[nH]c4ccccc34)n2)cc(OC)c1OC [Compound 46b, (2-(1H-Indol-3-yl)pyrimidin-4-yl)(3,4,5-trimethoxyphenyl)-methanone]

- IC50 ([8]; Homo sapiens): 33.7 nM
Compound: COc1cc(C(=O)c2cncc(-c3cccc4[nH]ncc34)n2)cc(OC)c1OC [Compound 40c, (6-(1H-Indazol-4-yl)pyrazin-2-yl)(3,4,5-trimethoxyphenyl)-methanone]
